Test results published in ChEMBL document CHEMBL2346582, “Guanidino anthrathiophenediones as G-quadruplex binders: uptake, intracellular localization, and anti-Harvey-Ras gene activity in bladder cancer cells” (J Med Chem, 2013).
Calls of active or inactive are those of the source. No cut-off for these calls is given here.

How the values were obtained:
Homo sapiens [1] = species: Homo sapiens; experiment: Thermal stabilization of human telomeric G-quadruplex FAM-TTAGGGTTAGGGTTAGGGTTAGGG-TAMRA DNA assessed as change in melting temperature at 1:5 DNA:ligand ratio by FRET assay
Summary of the method: (§1)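 FRET melting of 200 nM dual-labelled quadruplex in 50 mM Tris-HCl with KCl (100 mM for htelo and hras-1, 10 mM for KRAS and hras-2). Ligand at r = 5 ([ligand]/[quadruplex]; hras-2 tabulated at r = 4). Samples held 5 min at 20 °C, then heated 1 °C/min to 95 °C. ΔTM is the TM with ligand minus TM without ligand (±0.5 K). For hras-1 both biphasic transitions are given.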

T-24 [2] = experiment: Cell cycle arrest in human T24 cells assessed as accumulation at G0/G1 phase at 10 uM after 48 to 72 hrs by FACS analysis relative to control; type: functional
Summary of the method: (§2)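 T24 cells treated with 10 μM ligand for 48 or 72 h. Fixed 1 h at 4 °C in 70% ethanol, then stained with propidium iodide 0.05 mg/mL plus RNase A 0.1 mg/mL for 30 min at room temperature. Analysed by FACS (FL2). Phase percentages compared with control by t-test (p < 0.05).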

T-24 [3] = experiment: Cellular uptake in human T24 cells assessed as accumulation in nucleoli at 2.5 uM after 2 hrs by propidium iodide staining-based confocal microscopic analysis; type: ADME, cell-based; settings: t-24, 2 h
Summary of the method: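 T24 cells plated (3 × 10^5) on coverslips and treated after 24 h with 2.5 μM ligand for 2 h. Fixed in 3% paraformaldehyde and permeabilized with Triton X-100. Cytoplasm immunostained for DRP1 with FITC secondary; nuclei stained with propidium iodide plus RNase A. Ligand red fluorescence excited at 543 nm; confocal Z-sections at 2 μm intervals.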

T-24 [4] = experiment: Antiproliferative activity against human T24 cells by trypan blue assay; type: functional, cell-based
NIH3T3 [5] = experiment: Cytotoxicity against mouse NIH/3T3 cells at 1 to 30 uM after 72 hrs by resazurin assay; type: cell-based; settings: NIH3T3, 72 h
Summary of the method: (§3)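 Cells seeded at 3000 per well the day before treatment, grown in DMEM with 10% FBS. Ligand added at 1, 2.5, 5, 10, 20, 30 μM for 72 h. Viability measured by resazurin and expressed as % of untreated cells; mean of three independent measurements. IC50 is the concentration reducing proliferation by 50%.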

Salmonidae = experiment: Thermal stabilization of salmon sperm duplex DNA assessed as melting temperature by FRET assay
NIH3T3 [6] = experiment: Cellular uptake in mouse NIH/3T3 cells at 0.5 to 10 uM after 10 mins to 8 hrs by flow cytometric analysis; type: ADME, cell-based; settings: nih3t3, 10 µM
Summary of the method: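 Flow cytometric uptake of 10 μM ligand over time (15 min, 1, 2, 6, 8 h; T24, and up to 8 h in NIH 3T3 and 293). Cells plated at 5 × 10^4 per well the day before. Ligand fluorescence detected in FL3 (680 nm), at least 10,000 cells acquired.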

[7] = Binding affinity to human HRAS2 G-quadruplex FAM-CGGGGCGGGGCGGGGGCGGGGGCG-TAMRA DNA assessed as quenching of fluorescence emission by FRET titration assay
Summary of the method: (§4)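 FRET titration of 200 nM oligonucleotide dual-labelled at its ends with carboxyfluorescein (donor) and tetramethylrhodamine (acceptor), in 50 mM Tris-HCl with KCl (100 mM for htelo and hras-1, 10 mM for KRAS and hras-2). Ligand binding quenches the emission, mainly the acceptor at 580 nm. The fraction of filled sites was fitted to the Hill equation to give apparent KD and the Hill coefficient.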

Homo sapiens [8] = species: Homo sapiens; experiment: Thermal stabilization of human NRAS G-quadruplex FAM-GGGAGGGGCGGGUCUGGG-TAMRA RNA assessed as change in melting temperature at 1:1 DNA:ligand ratio by FRET assay
Summary of the method: (§5)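 FRET melting in 50 mM Tris-HCl pH 7.4 with an equimolar ligand:quadruplex ratio (r = 1). Conditions: NRAS RNA and hras-2 in 10 mM KCl; hras-1 in 100 mM KCl, with ΔTM taken from its second transition. Ramp 1 °C/min from 20 to 95 °C after 5 min equilibration. TM and ΔTM (±0.5 K) versus ligand-free quadruplex.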

T-24 [9] = experiment: Cellular uptake in human T24 cells after 4 hrs by FACS flow cytometric analysis in presence of dynasore; type: ADME, cell-based; settings: t-24, 4 h
Summary of the method: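 T24 cells pretreated 30 min with 80 μM dynasore, then exposed to 5 μM ligand for 4 h. Analysed by flow cytometry (488 nm laser, FL3 680 nm channel), at least 10,000 cells.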

Homo sapiens [10] = species: Homo sapiens; experiment: Thermal stabilization of human HRAS2 G-quadruplex FAM-CGGGGCGGGGCGGGGGCGGGGGCG-TAMRA DNA assessed as as change in melting temperature at 1:4 DNA:ligand ratio by FRET assay
T-24 [11] = experiment: Cytotoxicity against human T24 cells expressing mutant HRAS at 1 to 30 uM after 72 hrs by resazurin assay; type: functional, cell-based; settings: T-24, 72 h; summary of the method: as §3
T-24 [12] = experiment: Cell cycle arrest in human T24 cells assessed as accumulation at G2/M phase at 10 uM after 48 to 72 hrs by FACS analysis relative to control; type: functional; summary of the method: as §2
[13] = Binding affinity to mouse KRAS G-quadruplex FAM-GCGGGAGGGAGGGAAGGAGGGAGGGAGGGAG-TAMRA DNA assessed as quenching of fluorescence emission by FRET titration assay; summary of the method: as §4
T-24 [14] = experiment: Induction of apoptosis in human T24 cells by caspase 3/7 assay; type: functional, cell-based
T-24 (human) = experiment: Cell cycle arrest in human T24 cells expressing mutant HRAS assessed as accumulation at G2/M phase at 10 uM after 24 hrs by FACS analysis
T-24 [15] = experiment: Cellular uptake in human T24 cells at 4 degC by FACS flow cytometric analysis; type: ADME, cell-based
Summary of the method: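 T24 cells incubated with ligand at 4 °C or 37 °C. Intracellular ligand fluorescence measured by flow cytometry in the FL3 (680 nm) channel.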

Homo sapiens [16] = species: Homo sapiens; experiment: Thermal stabilization of human HRAS1 G-quadruplex FAM-TCGGGTTGCGGGCGCAGGGCACGGGCG-TAMRA DNA assessed as change in melting temperature at 1:1 DNA:ligand ratio by FRET assay; summary of the method: as §5
Mus musculus = species: Mus musculus; experiment: Thermal stabilization of mouse KRAS G-quadruplex FAM-GCGGGAGGGAGGGAAGGAGGGAGGGAGGGAG-TAMRA DNA assessed as change in melting temperature at 1:5 DNA:ligand ratio by FRET assay; summary of the method: as §1
T-24 [17] = experiment: Binding affinity to HRAS G-quadruplex DNA in human T24 cells assessed as reduction in p21HRAS level at 5 uM by immunoblotting analysis relative to control
T-24 (Homo sapiens) = experiment: Cellular uptake in human T24 cells after 4 hrs by FACS flow cytometric analysis in presence of dynasore; settings: t24, 4 h
T-24 [18] = experiment: Binding affinity to HRAS G-quadruplex DNA in human T24 cells assessed as reduction in p21HRAS level at 5 uM after 72 hrs by immunoblotting analysis relative to control

SMILES	deltaTm (Homo sapiens [1]) [K]	Activity (T-24 [2]) [%]	Drug uptake (T-24 [3])	Activity (T-24 [4])	IC50 (NIH3T3 [5]) [µM]	Activity (Salmonidae)	Drug uptake (NIH3T3 [6])	Kd [7] [nM]	deltaTm (Homo sapiens [8]) [K]	Drug uptake (T-24 [9])	deltaTm (Homo sapiens [10]) [K]	IC50 (T-24 [11]) [µM]	Activity (T-24 [12]) [%]	Kd [13] [nM]	Activity (T-24 [14])	Activity (T-24 (human))	Drug uptake (T-24 [15])	deltaTm (Homo sapiens [16]) [K]	deltaTm (Mus musculus) [K]	Drug uptake (T-24 (Homo sapiens))	other results
N=C(N)NCCNc1c2c(c(NCCNC(=N)N)c3sccc13)C(=O)c1ccccc1C2=O	14	63	Active	inactive	20	Active	Active	270	5	Not Active	19	4.4	12	250	inactive	Active	Active	5	15	–	Activity (T-24 [17]): Active
N=C(N)NCCCNc1c2c(c(NCCCNC(=N)N)c3sccc13)C(=O)c1ccccc1C2=O	21	63	Active	inactive	> 30	Active	Active	230	11	Active	17	19.5	12	180	inactive	Active	–	5	33	Active	–
N=C(N)NCCCNc1c2c(c(NCCNC(=N)N)c3sccc13)C(=O)c1ccccc1C2=O	23	63	Active	inactive	20	Active	Active	280	11	Not Active	12	6.5	12	230	inactive	Active	–	8	28	–	Activity (T-24 [18]): Active
N=C(N)NCCCNc1c2c(c(NCCNC(=N)N)c3ccsc13)C(=O)c1ccccc1C2=O	21	63	Active	inactive	> 30	Active	Active	370	9	Active	17	7.9	12	210	inactive	Active	–	5	27	Active	Activity (T-24 [18]): Active
N=C(N)NCCCCNc1c2c(c(NCCCCNC(=N)N)c3sccc13)C(=O)c1ccccc1C2=O	34	63	–	inactive	> 30	Active	Active	280	> 13	Active	26	19.1	12	270	inactive	Active	Active	7	35	Active	Activity (T-24 [17]): Active
